Assay outcomes as filed in PubChem BioAssay.
Rows were chosen to be rich in hits. Some 2% of all compounds tested hit in one or more screens of this group.
Exocytosis inh – lytic granule exocytosis inhibition | 360,000 tested, 0.66% active | inhibition, % at 10 µM | TALL-104 LAMP-1 surface exposure, flow cytometry; cells stimulated with thapsigargin and PMA;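 active = inhibition above about 55%, limit read from the data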
FGF22 binding – FGF22 (human) thermal shift binding. Q9HCT0. recombinant FGF22 thermal shift, SYPRO orange fluorescence; percent of sucrose octasulfate shift, DMSO zero. activity (Tm shift, normalised), % at 9.99 µM. 340,000 tested, 1.5% active. AID 651658;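 active = mean Tm shift, scaled 0 neutral to 100 positive control, at about 1.3% or above, every replicate too, limit read from the data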
MT1-MMP act inh – inhibitors of human MT1-MMP activation; HT1080 RFP-PRO-GFP cells, GFP/RFP ratio fluorescence, overnight; percent of plate control window, DMSO zero; 360,000 tested, 0.061% active; P50281; GFP/RFP ratio change, % at 20 µM;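 active = GFP/RFP ratio change of at least 30% with cell ATP level not reduced by more than half and red fluorescence within 50% of control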
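Read-out: GFP/RFP fluorescence ratio; Test system: RFP-PRO-GFP reporter HT1080 cells; Compound dosing: single-point 20 µM compound, 1% DMSO; Times: overnight compound exposure at 37 °C.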
VLA-4 inh – inhibition in a human VLA-4 binding assay; AID 2557; 330,000 tested, 0.2% active; P13612; inhibition, % (about 7 µM as worked out from the volumes in the protocol); VLA-4 expressing cells, ligand binding flow cytometry; in the data active = inhibition above about 50%
ABCB6 inh 2 – blocks the human ABCB6 transporter. Q9NP58. K562-ABCB6 porphyrin accumulation, flow cytometry, 1 h; active compounds read low. 360,000 tested, 0.19% active. fluorescence ratio to DMSO, % at 10 µM;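 active = fluorescence ratio to DMSO below 75%, the collection mean minus 3 SD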;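 also: signal is porphyrin accumulated inside mitochondria; 100% equals median channel fluorescence of DMSO control wells; lower ratio means ABCB6 inhibition with less porphyrin fluorescence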
DAGLB inhibitor – diacylglycerol lipase beta (human) inhibition | HEK293T DAGLB membrane lysate, EnzChek fluorogenic substrate | inhibition, % at 5.17 µM | Q8NCG7 | 340,000 tested, 0.059% active | AID 504411; in the data active = inhibition above about 34%;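 also: 0% = enzyme with vehicle and 100% = wells lacking enzyme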
Active calls of the source: *; x = not tested or not shown.

SMILES | Exocytosis inh | FGF22 binding | MT1-MMP act inh | VLA-4 inh | ABCB6 inh 2 | DAGLB inhibitor
O=C(Cc1ccc(F)cc1)NCC1CCCO1 (centres undefined) | -4.9 | 43.3* | -2.3 | 8.7 | 100.0 | 1.2
COc1ccccc1S(=O)(=O)Nc1ccc2c(c1)OC[C@@H](C)NC[C@H](C)[C@@H](OC)CN(C)C2=O | x | 0.0 | x | x | x | x
CCSc1nnc(Cc2cc(=O)[nH]c(=O)[nH]2)n1-c1ccc(F)cc1 | -4.5 | -0.2 | -2.2 | 13.3 | 90.0 | -1.4
O=C(Cc1cccc(C(F)(F)F)c1)Nc1ccc(S(=O)(=O)N2CCCC2)cc1 | 29.7 | 0.2 | -1.1 | 8.9 | 102.0 | -1.3
O=C(NCc1ccccc1)c1nc(-c2cccs2)no1 | -3.3 | 44.0* | 6.3 | 5.4 | 103.0 | -2.6
CCOC(=O)CCc1c(C)n[nH]c1C | 8.6 | 43.0* | -0.4 | 3.1 | 95.0 | 1.4
CCCN1CCN(c2ccc([N+](=O)[O-])cc2C#N)CC1 | 0.4 | 43.4* | 2.4 | 3.3 | 99.0 | 0.1
C[C@@H]1CCCCO[C@@H](CN(C)S(=O)(=O)c2cccs2)[C@H](C)CN([C@@H](C)CO)C(=O)c2cc(NC(=O)c3ccncc3)ccc2O1 | x | -0.4 | x | x | x | x
O=C1S/C(=C\c2ccc(N3CCOCC3)o2)C(=O)N1Cc1ccc(F)cc1 | 31.7 | x | -216.3 | -112.6 | 325.0 | 1.8
COc1ccc(NC(=O)N(C)C[C@H]2Oc3ccc(NC(=O)CCCCCC(=O)Nc4ccccc4N)cc3CC(=O)N([C@H](C)CO)C[C@H]2C)cc1 | x | -0.2 | x | x | x | x
O=C(C[C@H]1C=C[C@@H](NS(=O)(=O)c2ccccc2)[C@@H](CO)O1)NCc1ccncn1 | x | 0.1 | x | x | x | x
COC(=O)/C=C1/C(=O)N/C(=N\c2nc(C)cc(C)n2)N1c1ccc(OC)cc1 | 2.2 | 44.2* | 1.5 | -15.3 | 95.0 | -0.8
COc1cc(NC(=O)COc2ccccc2)c(OC)cc1NC(C)=O | 4.9 | 43.1* | 2.2 | 6.4 | 91.0 | 2.2
O=C(CSc1nnc(-c2ccccc2)c(-c2ccccc2)n1)NCC1CCCO1 (centres undefined) | -2.9 | 43.2* | -2.6 | -9.9 | 96.0 | -1.2
CCOC(=O)/C(C#N)=C/c1cc(C)n(-c2ccc(C)cc2)c1C | 85.7* | x | -1.3 | 1.2 | 96.0 | -20.6
COc1ccc(S(=O)(=O)N2CCCOC2CNC(=O)C(=O)NCc2ccco2)cc1C (centres undefined) | -8.5 | 44.1* | 0.1 | -4.8 | 100.0 | -0.8
CC(C(=O)Nc1ccccc1C(=O)O)n1c(C(F)(F)F)nc2ccccc21 (centres undefined) | 0.6 | 43.1* | -2.8 | 36.0 | 98.0 | 2.5
COc1ccc2c3c([nH]c2c1)[C@@H](CO)N(C(=O)c1ccncc1)CC31CCN(C(=O)c2ccncc2)CC1 | x | 0.0 | x | x | x | x
Cc1noc(C)c1S(=O)(=O)N(C)C[C@@H]1Oc2ccc(NC(=O)Nc3ccc4c(c3)OCO4)cc2C(=O)N([C@@H](C)CO)C[C@@H]1C | x | -0.4 | x | x | x | x
CC=Cc1ccc2n(c1=O)C[C@@H]1[C@@H](CO)[C@H](C(=O)NCc3ccccc3)[C@H]2N1CC (mixture of isomers) | x | 0.0 | x | x | x | x
CCOC(=O)Cn1c(C)cc(COC)c(C#N)c1=O | 2.3 | 43.0* | -1.8 | 28.0 | 100.0 | -0.4
CC(=O)Nc1ccccc1OCC(=O)NC(C)c1ccccc1 (centres undefined) | 26.9 | 1.0 | 3.3 | 11.5 | 100.0 | 0.9
CCN(CC)CCCn1c(SCC(=O)Nc2cccc(F)c2)nnc1-c1ccoc1C | 47.7 | -0.2 | -0.3 | 2.8 | 98.0 | 0.2
CCCN(CCC)CC(O)Cn1cc(/C=C/C(=O)c2cccs2)c2ccccc21 (centres undefined) | 45.1 | 0.3 | -40.9 | -6.6 | 111.0 | -4.5
CC(C)CCN1CCN(CC(c2ccccc2)c2ccccc2)CC1CCO (centres undefined) | -4.9 | 43.1* | -9.9 | 3.6 | 97.0 | -1.4
COc1cccc(S(=O)(=O)N[C@H]2CC[C@@H](CCn3cc(-c4ccc(F)cc4)nn3)O[C@H]2CO)c1 | x | 0.0 | x | x | x | x
CC(=O)c1cccc(NC(=O)C2Cc3c(-c4cccc(C(C)=O)c4)ccnc3O2)c1 (centres undefined) | 1.0 | 0.0 | -4.5 | x | 96.0 | x
C(=N\N=C\c1ccccn1)/c1ccccn1 | 0.7 | -0.2 | 2.9 | 7.6 | 96.0 | -4.3
O=C(CSc1nc(-c2ccccc2)nc2ccc(F)cc12)Nc1ccc(C(=O)O)cc1 | 2.9 | 6.0* | -0.5 | -2.6 | 91.0 | 0.5
COc1cc(NC(=O)COn2nnc3ccc(S(C)(=O)=O)cc32)cc(OC)c1 | -14.6 | 43.1* | -0.6 | -6.5 | 104.0 | -0.5
